Experimental data collected from several papers.
Each line is one published result; the experiments were not run side by side.
Cell line: HepG2
Observed: cell growth or viability

| SMILES | test | conditions | endpoint | value |
| --- | --- | --- | --- | --- |
| Cc1cc(Nc2ccc(C(=O)N/N=C/c3cc4ccccc4[nH]3)cc2)c2cccc(O)c2n1 | MTT | 20 µM | inhibition | 54.1% |
| Cc1cc(=O)oc2ccc(-c3cc(-c4ccc(Br)cc4)nc(N)n3)c(O)c12 | MTT | 32 µg/mL, 72 h | inhibition | 8% |
| Fc1ccc(-c2nc3ccccc3n2Cc2ccccc2)cc1 | MTT | – | IC50 | 45.9 µM |
| COc1ccc(NC(=O)c2c(Nc3ccccc3)sc(C#N)c2NC(=O)CNc2ccc(O)cc2)cc1 | SRB | 10 nM, 48 h | viability | 92.1% |
| O=C(CN1C(=O)/C(=C/c2cccc(O)c2)SC1=S)Nc1ccccc1 | MTT | 10 µM | inhibition | 5.11% |
| CCOC(=O)c1ccc(NC(=O)C2=C3C(=Nc4ccccc43)NC2=O)cc1 | MTT | 100 µM, 24 h | viability | 35.6% |
| COc1ccc(NC(=O)c2c(Nc3ccccc3)sc(C#N)c2NC(=O)CNc2ccccc2Cl)cc1 | SRB | 10 µM, 48 h | viability | 79.2% |
| CCn1cc(C(N)=O)c(=O)c2cc(F)c(N3CCC(C)CC3)cc21 | ATP luminescence | 48 h | EC50 | > 40 µM |
| O=C(CN1C(=O)/C(=C/c2ccncc2)SC1=S)Nc1ccccc1 | MTT | 10 µM | inhibition | 11.8% |
| COc1ccc(NC(=O)c2c(Nc3ccccc3)sc(C(=O)NN=Cc3ccc(OC)c(O)c3)c2NC(C)=O)cc1 | SRB | 10 µM, 48 h | viability | 31.6% |
| COc1cccc(NC(=O)CN2C(=O)/C(=C/c3cccs3)SC2=S)c1 | MTT | 10 µM | inhibition | 12.2% |
| Cc1ccc2nc(-c3c4ccccc4cc4ccccc34)[nH]c2c1 | MTT | 48 h | IC50 | 21.4 µM |
| COc1ccc(NC(=O)c2c(Nc3ccccc3)sc(C(=O)NN=Cc3cc(OC)c(OC)c(OC)c3)c2NC(C)=O)cc1 | SRB | 100 µM, 48 h | viability | 33.9% |
| CC(=O)Nc1cccc(-n2c(=O)n(C3CC3)c(=O)c3c(Nc4ccc(I)cc4F)n(C)c(=O)c(C)c32)c1 | resazurin | 1.56 nM, 72 h | viability | 96.4% |
| Cc1ccc2nc(-c3ccc([N+](=O)[O-])cc3)[nH]c2c1 | MTT | 48 h | IC50 | 18.6 µM |
| Cc1cc(=O)oc2ccc(-c3cc(-c4cccc(Cl)c4)nc(N)n3)c(O)c12 | MTT | 2 µg/mL, 72 h | inhibition | 0% |
| COc1cccc2c1C(=O)c1c(O)c3c(c(O)c1C2=O)C[C@@](O)(C(=O)CO)C[C@@H]3O[C@H]1C[C@H](N)[C@H](O)[C@H](C)O1 | MTT | 48 h | IC50 | 0.1 µM |
| Cc1cc(=O)oc2ccc(-c3cc(-c4ccccc4)nc(N)n3)c(O)c12 | MTT | 128 µg/mL, 72 h | inhibition | 20% |
| CC(=O)Oc1ccc(/C=N/NC(=O)c2ccc(Nc3cc(C)nc4c(O)cccc34)cc2)cc1 | MTT | 20 µM | inhibition | 56.7% |
| CN(C)C/C=N/NC(=O)Nc1cc2c(Nc3ccc(F)c(Cl)c3)ncnc2cc1O[C@H]1CCOC1 | MTT | 72 h | IC50 | 3.08 µM |
| CCn1cc(-c2nc(C)no2)c(=O)c2cc(F)c(N3CCC(C)(C)CC3)cc21 | ATP luminescence | 48 h | EC50 | > 40 µM |
| COc1ccc(NC(=O)c2c(Nc3ccccc3)sc(C#N)c2NC(=O)CNc2ccc(OC)c(OC)c2)cc1 | SRB | 1 nM, 48 h | viability | 100% |
| COc1cccc(-c2nc3ccccc3[nH]2)c1 | MTT | 48 h | IC50 | 47.1 µM |

| SMILES | test | conditions | endpoint | value |
| --- | --- | --- | --- | --- |
| Cc1cc(=O)oc2ccc(-c3cc(-c4cccs4)nc(N)n3)c(O)c12 | MTT | 128 µg/mL, 72 h | inhibition | 36% |
| O=C(N/N=C/c1cccn1CCN1CCCCC1)Nc1cc2c(Nc3ccc(F)c(Cl)c3)ncnc2cc1O[C@H]1CCOC1 | MTT | 72 h | IC50 | 0.59 µM |
| CCOC(=O)c1ccc(-n2c(-c3ccc(C)cc3)cc(-c3ccc(O)cc3)c(C#N)c2=O)cc1 | MTT | 1.56 µM, 24 h | viability | 100% |
| O=C(CN1C(=O)/C(=C/c2ccccc2F)SC1=S)Nc1ccccc1 | MTT | 10 µM | inhibition | 7.65% |
| CSc1ccc(-c2nc3ccc(C)cc3[nH]2)cc1 | MTT | 48 h | IC50 | > 100 µM |
| CCOC(=O)c1ccc(-n2c(N)c(C#N)c(CC#N)c(C#N)c2=O)cc1 | MTT | 100 µM, 24 h | viability | 24.5% |
| COc1ccccc1/C=C1\SC(=S)N(CC(=O)Nc2ccccc2)C1=O | MTT | 10 µM | inhibition | 25.6% |
| CCN(CC)C/C=N/NC(=O)Nc1cc2c(Nc3ccc(F)c(Cl)c3)ncnc2cc1OC | MTT | 72 h | IC50 | 2.15 µM |
| CCOC(=O)c1cn(CC)c2cc(N3CCC(C)CC3)c(F)cc2c1=O | ATP luminescence | 48 h | EC50 | > 40 µM |
| COc1cccc(/C=C2\SC(=S)N(CC(=O)Nc3ccccc3)C2=O)c1 | MTT | 10 µM | inhibition | 13.9% |
| COc1ccc(NC(=O)c2c(Nc3ccccc3)sc(C(=O)NN=Cc3ccc(Cl)cc3)c2NC(C)=O)cc1 | SRB | 10 nM, 48 h | viability | 95.2% |
| CCn1cc(-c2nc(C)no2)c(=O)c2cc(F)c(N3CCC(F)(F)CC3)cc21 | ATP luminescence | 48 h | EC50 | > 40 µM |
| C=CCn1c(-c2ccc(Cl)cc2)nc2ccc(C)cc21 | MTT | – | IC50 | 38.8 µM |
| O=C(CN1C(=O)/C(=C/c2ccc(F)cc2)SC1=S)Nc1ccccc1 | MTT | 10 µM | inhibition | 6.59% |
| CCn1cc(-c2nc(C)no2)c(=O)c2cc(F)c(N3CCC4(CC3)CC4)cc21 | ATP luminescence | 48 h | EC50 | > 40 µM |
| COc1ccc(-c2cc(-c3ccc4oc(=O)cc(C)c4c3O)nc(N)n2)cc1 | MTT | 32 µg/mL, 72 h | inhibition | 15% |
| COc1ccc(NC(=O)c2c(Nc3ccccc3)sc(C#N)c2NC(=O)CNc2ccccc2[N+](=O)[O-])cc1 | SRB | 10 nM, 48 h | viability | 92.5% |
| Cc1cc(=O)oc2ccc(-c3cc(-c4ccc(Cl)cc4)nc(N)n3)c(O)c12 | MTT | 128 µg/mL, 72 h | inhibition | 87% |
| Cc1ccc2nc(-c3ccc(Cl)cc3)n(Cc3ccccc3Cl)c2c1 | MTT | – | IC50 | 47.9 µM |
| CCOC(=O)c1ccc(N2C(N)=C(C#N)C3(C(=O)Nc4ccccc43)C(C#N)=C2O)cc1 (stereo not shown) | MTT | 25 µM, 24 h | viability | 23.5% |
| COc1ccc(NC(=O)c2c(Nc3ccccc3)sc(C#N)c2NC(=O)CNc2ccccc2)cc1 | SRB | 10 µM, 48 h | viability | 90.4% |
| COc1cccc2c1C(=O)c1c(O)c3c(c(O)c1C2=O)C[C@@](O)(C(=O)CO)C[C@@H]3O[C@H]1C[C@H](N)[C@H](O)[C@H](C)O1 | MTT | 100 µM, 24 h | viability | 6.3% |
| COc1ccc(-c2nc3ccccc3[nH]2)cc1O | MTT | 48 h | IC50 | 64.2 µM |
